# Experimental data: article PMC9272679 (Computers in Biology and Medicine, 2022)
# Marks after values point to notes of the source that are not given here.
# What was measured:
# [1] = tested on: five cell lines originating from human lungs; assay: In vitro antiproliferative assay; type: cell-based; settings: read-out: IC50 range
# Procedure, shortened: (§1)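 NCI-sourced cells grown in DMEM with 10% FBS, penicillin 25 U/mL and streptomycin 25 U/mL (37 °C, 5% CO2, 95% humidity). 5000–40,000 viable cells/well attached 24 h, then fresh medium with test compound at 0, 0.1, 1.0, 10 or 100 μM for 48 h. TCA-fixed (10%, 1 h RT), 0.4% SRB stain 60 min, acetic acid wash, Tris-solubilised dye read at 515 nm. GI50 and TGI calculated; triplicates, mean ± SD.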
# K-562 = assay: In vitro antiproliferative assay; type: cell-based, human; settings: for mean optical densities: 48 h, SRB, 515 nm
# Procedure, shortened: as §1
# NCI–H522 = assay: In vitro antiproliferative assay; type: cell-based, human; settings: for mean optical densities: 48 h, SRB, 515 nm
# Procedure, shortened: as §1
# HOP-62 = assay: In vitro antiproliferative assay; type: cell-based, human; settings: for mean optical densities: 48 h, SRB, 515 nm
# Procedure, shortened: as §1
# A549/ATCC = assay: In vitro antiproliferative assay; type: cell-based, human; settings: for mean optical densities: A549/ATCC, 48 h, SRB, 515 nm
# Procedure, shortened: as §1
# MCF7 = assay: In vitro antiproliferative assay; type: cell-based, human; settings: for mean optical densities: 48 h, SRB, 515 nm
# Procedure, shortened: as §1
# NCI–H322 M = assay: In vitro antiproliferative assay; type: cell-based, human; settings: 48 h; for mean optical densities: NCI–H322 M, SRB, 515 nm
# Procedure, shortened: as §1
# NCI–H226 = assay: In vitro antiproliferative assay; type: cell-based, human; settings: for mean optical densities: 48 h, SRB, 515 nm
# Procedure, shortened: as §1
# A549 = assay: In vitro antiproliferative assay; type: cell-based, human; settings: for mean optical densities: 48 h, SRB, 515 nm
# Procedure, shortened: as §1
# [2] = In vivo pharmacokinetics in rats; design: species or system Male albino Wistar rats; settings: male, Wistar, rat, plasma, po, 5 mg/kg
# Procedure, shortened: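 Rats were given test compound at 5 mg/kg BW orally. Blood was drawn hourly over 24 h (24 samples) into Na2EDTA tubes, and plasma was quantified by UPLC. Cmax, Tmax and AUC0-t were taken from the plasma concentration-time curve. K came from the terminal log-linear slope, and AUC0→∞ was calculated as AUC0-t + Clast/K.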
structure (smiles),measurement,setting,value
"CCNc1nc2ccccc2c2c(=O)c3cc(Cl)ccc3sc12 [RXn-02, 10-chloro-6-(ethylamino)-12H-thiochromeno[2,3-c] quinolin-12-one]",IC50,[1],33.2 to 69.5 µM
same,IC50,"K-562; Homo sapiens, K562, 48 h",100 µM
same,mean optical densities,"K-562; K-562, RXn-02 0.1 μM",1.771
same,mean optical densities,"K-562; K-562, RXn-02 1.0 μM",1.668
same,mean optical densities,"K-562; K-562, RXn-02 10 μM",1.242
same,mean optical densities,"K-562; K-562, RXn-02 100 μM",1.056*
same,IC50,"NCI–H522; Homo sapiens, NCI-H522, 48 h",24.8 µM
same,mean optical densities,"NCI–H522; NCI–H522, RXn-02 0.1 μM",2.405
same,mean optical densities,"NCI–H522; NCI–H522, RXn-02 1.0 μM",2.362
same,mean optical densities,"NCI–H522; NCI–H522, RXn-02 10 μM",2.110*
same,mean optical densities,"NCI–H522; NCI–H522, RXn-02 100 μM",1.395**
same,mean optical densities,"HOP-62; HOP-62, RXn-02 0.1 μM",1.859
same,mean optical densities,"HOP-62; HOP-62, RXn-02 1.0 μM",1.761
same,mean optical densities,"HOP-62; HOP-62, RXn-02 10 μM",1.463*
same,mean optical densities,"HOP-62; HOP-62, RXn-02 100 μM",0.319***
same,IC50,"HOP-62; Homo sapiens, HOP-62, 48 h",13.3 µM
same,mean optical densities,A549/ATCC; RXn-02 0.1 μM,1.997
same,mean optical densities,A549/ATCC; RXn-02 1.0 μM,1.883
same,mean optical densities,A549/ATCC; RXn-02 10 μM,1.602**
same,mean optical densities,A549/ATCC; RXn-02 100 μM,1.129**
same,IC50,"A549/ATCC; Homo sapiens, A549, 48 h",48.1 µM
same,IC50,"MCF7; Homo sapiens, MCF7, 48 h",0.047 µM
same,mean optical densities,"MCF7; MCF7, RXn-02 0.1 μM",1.083
same,mean optical densities,"MCF7; MCF7, RXn-02 1.0 μM",0.873
same,mean optical densities,"MCF7; MCF7, RXn-02 10 μM",0.735***
same,mean optical densities,"MCF7; MCF7, RXn-02 100 μM",0.699***
same,IC50,"NCI–H322 M; Homo sapiens, NCI-H322M",69.5 µM
same,mean optical densities,NCI–H322 M; RXn-02 0.1 μM,1.491
same,mean optical densities,NCI–H322 M; RXn-02 1.0 μM,1.386
same,mean optical densities,NCI–H322 M; RXn-02 10 μM,1.209*
same,mean optical densities,NCI–H322 M; RXn-02 100 μM,1.020*
same,IC50,"NCI–H226; Homo sapiens, NCI-H226, 48 h",33.2 µM
same,mean optical densities,"NCI–H226; NCI–H226, RXn-02 0.1 μM",2.389
same,mean optical densities,"NCI–H226; NCI–H226, RXn-02 1.0 μM",2.367
same,mean optical densities,"NCI–H226; NCI–H226, RXn-02 10 μM",2.142*
same,mean optical densities,"NCI–H226; NCI–H226, RXn-02 100 μM",1.704**
same,mean optical densities,"A549; A549, RXn-02 0.1 μM",1.997
same,mean optical densities,"A549; A549, RXn-02 1.0 μM",1.883
same,mean optical densities,"A549; A549, RXn-02 10 μM",1.602**
same,mean optical densities,"A549; A549, RXn-02 100 μM",1.129**
same,IC50,"A549; Homo sapiens, A549, 48 h",48.1 µM
same,AUC(0-t),[2],18900 ng·h/mL
same,Cmax,[2],1760 ng/mL
